Results taken from ChEMBL document CHEMBL1143581, “Cationic chalcone antibiotics. Design, synthesis, and mechanism of action” (2005).
Values after ≈ are worked out from the molar mass of the structure shown.

Experiments:
[1] = tested on: Escherichia coli; test: Minimum inhibitory concentration against Escherichia coli ATCC 25922; format: functional
Method in brief: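 Broth microdilution per NCCLS in Mueller-Hinton medium, run in triplicate, with an added uninoculated compound dilution series in case of precipitation. MIC read as the lowest concentration preventing visible growth; reported values are the mean of three experiments.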

[2] = tested on: Staphylococcus aureus; test: Minimum inhibitory concentration against Staphylococcus aureus ATCC 33591 (resistant to methicillin); format: functional
[3] = tested on: Enterococcus faecium; test: Minimum inhibitory concentration against Enterococcus faecium 17501 (vancomycin-resistant clinical isolate); format: functional
[4] = tested on: Enterococcus faecium; test: Minimum inhibitory concentration against Enterococcus faecium […]; format: functional
[5] = Percent lysis of human erythrocytes after exposed to test compound was measured as hemolysis; format: functional
[6] = tested on: Staphylococcus aureus; test: Effect on bacterial membrane integrity was determined by using SYTO9 green fluorescent […]; format: functional, Bacteria
Method in brief: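 Incubated 15 min at 37 °C with agitation, then resuspended to OD600 ~0.4 and stained with BacLight (SYTO-9/propidium iodide) 15 min dark. Excitation 485 nm, emission 530/630 nm; green/red ratio normalized to untreated control.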

Cc1cc(C)cc(-c2ccc(OCCN(C)C)c(/C=C/C(=O)c3cccc(NCCN(C)C)c3)c2)c1
MIC [1]: 20 µM (≈ 9.71 µg/mL)
MIC [2]: 5 µM (≈ 2.43 µg/mL)
MIC [3]: 10 µM (≈ 4.86 µg/mL)
MIC [4]: 10 µM (≈ 4.86 µg/mL)

COc1ccc(C(=O)/C=C/c2cc(-c3ccccc3OC)ccc2N2CC[N+](C)(C)CC2)c(F)c1
MIC [2]: 10 µM

CN(C)CCNc1ccc(C(=O)/C=C/c2ccc(Cl)cc2Cl)cc1
MIC [2]: 40 µM (≈ 14.5 µg/mL)
MIC [3]: 40 µM (≈ 14.5 µg/mL)
MIC [4]: 40 µM (≈ 14.5 µg/mL)

Cc1cc(C)cc(-c2ccc(OCCN(C)C)c(/C=C/C(=O)c3ccccc3CN(C)C)c2)c1
MIC [1]: 75 µM (≈ 34.2 µg/mL)
MIC [2]: 10 µM (≈ 4.57 µg/mL)
MIC [3]: 10 µM (≈ 4.57 µg/mL)
MIC [4]: 5 µM (≈ 2.28 µg/mL)

COc1ccc(C(=O)/C=C/c2cc(C)ccc2OCCN(C)C)c(F)c1
MIC [2]: 75 µM (≈ 26.8 µg/mL)
MIC [3]: 150 µM (≈ 53.6 µg/mL)
MIC [4]: 150 µM (≈ 53.6 µg/mL)

Cc1cc(C)cc(-c2ccc(N3CCN(C)CC3)c(/C=C/C(=O)c3cccc(NCCN(C)C)c3)c2)c1
MIC [1]: 10 µM (≈ 4.97 µg/mL)
MIC [2]: 5 µM (≈ 2.48 µg/mL)
MIC [3]: 5 µM (≈ 2.48 µg/mL)
MIC [4]: 5 µM (≈ 2.48 µg/mL)

COc1ccc(C(=O)/C=C/c2cc(-c3cc(C)cc(C)c3)ccc2OCC[N+](C)(C)C)c(C[N+](C)(C)C)c1
MIC [2]: 10 µM

COc1ccc(C(=O)/C=C/c2cc(C(C)(C)C)ccc2OCCN(C)C)c(F)c1
MIC [2]: 10 µM (≈ 4 µg/mL)
MIC [3]: 20 µM (≈ 7.99 µg/mL)
MIC [4]: 20 µM (≈ 7.99 µg/mL)

CN(C)CCNc1ccc(C(=O)/C=C/c2ccc(Oc3ccccc3)cc2)cc1
MIC [2]: 20 µM (≈ 7.73 µg/mL)
MIC [3]: 20 µM (≈ 7.73 µg/mL)
MIC [4]: 5 µM (≈ 1.93 µg/mL)

COc1ccc(C(=O)/C=C/c2cc(-c3ccccc3)ccc2OCCN(C)C)c(F)c1
MIC [2]: 5 µM (≈ 2.1 µg/mL)
MIC [3]: 10 µM (≈ 4.19 µg/mL)
MIC [4]: 10 µM (≈ 4.19 µg/mL)

CN(C)Cc1ccc(C(=O)/C=C/c2ccc(Cl)cc2Cl)cc1
MIC [2]: 40 µM (≈ 13.4 µg/mL)
MIC [3]: 40 µM (≈ 13.4 µg/mL)
MIC [4]: 75 µM (≈ 25.1 µg/mL)

COc1ccc(C(=O)/C=C/c2cc(-c3cc(C)cc(C)c3)ccc2OCCN(C)C)cc1CN(C)C
MIC [1]: 40 µM (≈ 19.5 µg/mL)
MIC [2]: 20 µM (≈ 9.73 µg/mL)
MIC [3]: 20 µM (≈ 9.73 µg/mL)
MIC [4]: 20 µM (≈ 9.73 µg/mL)

Cc1cc(C)cc(-c2ccc(OCCN(C)C)c(/C=C/C(=O)c3cccc(OCCN(C)C)c3)c2)c1
MIC [1]: 20 µM (≈ 9.73 µg/mL)
MIC [2]: 5 µM (≈ 2.43 µg/mL)
MIC [3]: 10 µM (≈ 4.87 µg/mL)
MIC [4]: 10 µM (≈ 4.87 µg/mL)

COc1ccc(C(=O)/C=C/c2cc(-c3ccccc3OC)ccc2OCCN(C)C)c(F)c1
MIC [2]: 10 µM (≈ 4.5 µg/mL)
MIC [3]: 10 µM (≈ 4.5 µg/mL)
MIC [4]: 10 µM (≈ 4.5 µg/mL)

Cc1cc(C)cc(-c2ccc(OCCN(C)C)c(/C=C/C(=O)c3ccc(OCCN(C)C)cc3)c2)c1
MIC [1]: 40 µM (≈ 19.5 µg/mL)
MIC [2]: 10 µM (≈ 4.87 µg/mL)
MIC [3]: 10 µM (≈ 4.87 µg/mL)
MIC [4]: 20 µM (≈ 9.73 µg/mL)

COc1ccc(C(=O)/C=C/c2cc(-c3cc(C)cc(C)c3)ccc2OCCN(C)C)c(CN(C)C)c1
MIC [1]: 75 µM (≈ 36.5 µg/mL)
Hemolysis [5]: <1%
Membrane integrity [6]: 2%
MIC [2]: 5 µM (≈ 2.43 µg/mL)
MIC [3]: 5 µM (≈ 2.43 µg/mL)
MIC [4]: 5 µM (≈ 2.43 µg/mL)

Cc1cc(C)cc(-c2ccc(OCCN(C)C)c(/C=C/C(=O)c3ccccc3NCCN(C)C)c2)c1
MIC [1]: 10 µM (≈ 4.86 µg/mL)
MIC [2]: 10 µM (≈ 4.86 µg/mL)
MIC [3]: 10 µM (≈ 4.86 µg/mL)
MIC [4]: 10 µM (≈ 4.86 µg/mL)

CN(C)CCNc1ccc(/C=C/C(=O)c2ccc(Oc3ccccc3)cc2)cc1
MIC [2]: 20 µM (≈ 7.73 µg/mL)
MIC [3]: 20 µM (≈ 7.73 µg/mL)
MIC [4]: 10 µM (≈ 3.86 µg/mL)

C[N+](C)(C)CCOc1ccc(C(=O)/C=C/c2ccc(Cl)cc2Cl)cc1
MIC [2]: 40 µM

CN(C)CCNc1ccccc1C(=O)/C=C/c1ccc(Cl)cc1Cl
MIC [2]: 40 µM (≈ 14.5 µg/mL)
MIC [3]: 40 µM (≈ 14.5 µg/mL)
MIC [4]: 75 µM (≈ 27.2 µg/mL)

COc1ccc(C(=O)/C=C/c2cc(-c3ccccc3)ccc2CN(C)C)c(F)c1
MIC [2]: 150 µM (≈ 58.4 µg/mL)
MIC [3]: 150 µM (≈ 58.4 µg/mL)
MIC [4]: 150 µM (≈ 58.4 µg/mL)

CN(C)CCOc1ccc(C(=O)/C=C/c2ccc(Cl)cc2Cl)cc1
Hemolysis [5]: 100%
Membrane integrity [6]: 0%
MIC [2]: 40 µM (≈ 14.6 µg/mL)
MIC [3]: 40 µM (≈ 14.6 µg/mL)
MIC [4]: 40 µM (≈ 14.6 µg/mL)

COc1ccc(C(=O)/C=C/c2cc(-c3ccccc3OC)ccc2N2CCCN(C)CC2)c(F)c1
MIC [2]: 10 µM (≈ 4.75 µg/mL)
MIC [3]: 10 µM (≈ 4.75 µg/mL)
MIC [4]: 20 µM (≈ 9.49 µg/mL)

COc1ccc(C(=O)/C=C/c2cc(-c3ccccc3C(F)(F)F)ccc2N2CCN(C)CC2)c(F)c1
MIC [2]: 5 µM (≈ 2.49 µg/mL)
MIC [3]: 10 µM (≈ 4.99 µg/mL)
MIC [4]: 20 µM (≈ 9.97 µg/mL)

CN(C)CCNc1cccc(C(=O)/C=C/c2ccc(Cl)cc2Cl)c1
MIC [2]: 40 µM (≈ 14.5 µg/mL)
MIC [3]: 40 µM (≈ 14.5 µg/mL)
MIC [4]: 40 µM (≈ 14.5 µg/mL)

CN(C)CCNc1cccc(C(=O)/C=C/c2cc(-c3ccccc3)cc(N3CCN(C)CC3)c2)c1
MIC [1]: 75 µM (≈ 35.1 µg/mL)
MIC [2]: 20 µM (≈ 9.37 µg/mL)
MIC [3]: 40 µM (≈ 18.7 µg/mL)
MIC [4]: 40 µM (≈ 18.7 µg/mL)

CCCCN(CCCC)c1ccc(/C=C/C(=O)c2ccc(NCCN(C)C)cc2)cc1
MIC [2]: 10 µM (≈ 4.22 µg/mL)
MIC [3]: 10 µM (≈ 4.22 µg/mL)
MIC [4]: 10 µM (≈ 4.22 µg/mL)

COc1ccc(C(=O)/C=C/c2cc(-c3cccnc3)ccc2N2CCN(C)CC2)c(F)c1
MIC [2]: 75 µM (≈ 32.4 µg/mL)
MIC [3]: 75 µM (≈ 32.4 µg/mL)
MIC [4]: 75 µM (≈ 32.4 µg/mL)

COc1ccc(C(=O)/C=C/c2ccccc2OCCN(C)C)c(F)c1
MIC [2]: 300 µM (≈ 103 µg/mL)
MIC [3]: 300 µM (≈ 103 µg/mL)
MIC [4]: 300 µM (≈ 103 µg/mL)

Cc1cc(C)cc(-c2ccc(OCCN(C)C)c(/C=C/C(=O)c3ccc(CN(C)C)cc3)c2)c1
MIC [1]: 20 µM (≈ 9.13 µg/mL)
MIC [2]: 5 µM (≈ 2.28 µg/mL)
MIC [3]: 10 µM (≈ 4.57 µg/mL)
MIC [4]: 20 µM (≈ 9.13 µg/mL)

CN(C)CCNc1cccc(C(=O)/C=C/c2cc(-c3ccccc3)ccc2N2CCN(C)CC2)c1
MIC [1]: 20 µM (≈ 9.37 µg/mL)
MIC [2]: 20 µM (≈ 9.37 µg/mL)
MIC [3]: 20 µM (≈ 9.37 µg/mL)
MIC [4]: 40 µM (≈ 18.7 µg/mL)

Cc1cc(C)cc(-c2ccc(N3CCNCC3)c(/C=C/C(=O)c3cccc(NCCN(C)C)c3)c2)c1
MIC [1]: 5 µM (≈ 2.41 µg/mL)
Hemolysis [5]: 0%
Membrane integrity [6]: 3%
MIC [2]: 2 µM (≈ 0.965 µg/mL)
MIC [3]: 5 µM (≈ 2.41 µg/mL)
MIC [4]: 5 µM (≈ 2.41 µg/mL)

Cc1cc(C)cc(-c2ccc(OCCN(C)C)c(/C=C/C(=O)c3ccc(NCCN(C)C)cc3)c2)c1
MIC [1]: 20 µM (≈ 9.71 µg/mL)
MIC [2]: 10 µM (≈ 4.86 µg/mL)
MIC [3]: 10 µM (≈ 4.86 µg/mL)
MIC [4]: 20 µM (≈ 9.71 µg/mL)

CN(C)CCNc1ccc(C(=O)/C=C/c2ccc(Cl)cc2)cc1
MIC [2]: 75 µM (≈ 24.7 µg/mL)
MIC [3]: 75 µM (≈ 24.7 µg/mL)
MIC [4]: 75 µM (≈ 24.7 µg/mL)

O=C(O)c1cn(C2CC2)c2cc(N3CCNCC3)c(F)cc2c1=O [CIPROFLOXACIN]
Hemolysis [5]: 0%
Membrane integrity [6]: 102%
MIC [2]: 2 µM (≈ 0.663 µg/mL)

CN(C)CCNc1ccc(C(=O)/C=C/c2cccc(Oc3ccccc3)c2)cc1
MIC [2]: 20 µM (≈ 7.73 µg/mL)
MIC [3]: 20 µM (≈ 7.73 µg/mL)
MIC [4]: 5 µM (≈ 1.93 µg/mL)

Cc1cc(C)cc(-c2ccc(OCCN(C)C)c(/C=C/C(=O)c3cccc(CN(C)C)c3)c2)c1
MIC [1]: 40 µM (≈ 18.3 µg/mL)
MIC [2]: 10 µM (≈ 4.57 µg/mL)
MIC [3]: 10 µM (≈ 4.57 µg/mL)
MIC [4]: 10 µM (≈ 4.57 µg/mL)

Cc1cc(C)cc(-c2ccc(OCCN(C)C)c(/C=C/C(=O)c3ccccc3OCCN(C)C)c2)c1
MIC [1]: 40 µM (≈ 19.5 µg/mL)
MIC [2]: 10 µM (≈ 4.87 µg/mL)
MIC [3]: 10 µM (≈ 4.87 µg/mL)
MIC [4]: 10 µM (≈ 4.87 µg/mL)

COc1ccc(C(=O)/C=C/c2cc(-c3ccccc3OC)ccc2N2CCN(C)CC2)c(F)c1
Hemolysis [5]: 80%
Membrane integrity [6]: 0%
MIC [2]: 10 µM (≈ 4.61 µg/mL)
MIC [3]: 10 µM (≈ 4.61 µg/mL)
MIC [4]: 20 µM (≈ 9.21 µg/mL)

COc1ccc(C(=O)/C=C/c2cc(-c3cc(C)cc(C)c3)ccc2OCCN(C)C)c(F)c1
MIC [2]: 5 µM (≈ 2.24 µg/mL)
MIC [3]: 5 µM (≈ 2.24 µg/mL)
MIC [4]: 5 µM (≈ 2.24 µg/mL)

Cc1cc(C)cc(-c2ccc(N(C)CCN(C)C)c(/C=C/C(=O)c3cccc(NCCN(C)C)c3)c2)c1
MIC [1]: 20 µM (≈ 9.97 µg/mL)
MIC [2]: 10 µM (≈ 4.99 µg/mL)
MIC [3]: 10 µM (≈ 4.99 µg/mL)
MIC [4]: 10 µM (≈ 4.99 µg/mL)

CN(C)CCNc1cccc(C(=O)/C=C/c2ccc(-c3ccccc3)cc2N2CCN(C)CC2)c1
MIC [1]: 40 µM (≈ 18.7 µg/mL)
MIC [2]: 20 µM (≈ 9.37 µg/mL)
MIC [3]: 40 µM (≈ 18.7 µg/mL)
MIC [4]: 40 µM (≈ 18.7 µg/mL)

COc1ccc(C(=O)/C=C/c2cc(-c3cccc(C(F)(F)F)c3)ccc2N2CCN(C)CC2)c(F)c1
MIC [2]: 5 µM (≈ 2.49 µg/mL)
MIC [3]: 5 µM (≈ 2.49 µg/mL)
MIC [4]: 10 µM (≈ 4.99 µg/mL)

C=CC(C)(C)c1cc(/C=C/C(=O)c2ccc(O)cc2)c(OC)cc1O [LICOAGROCHACONE A]
Hemolysis [5]: 100%
Membrane integrity [6]: 0%
MIC [2]: 40 µM (≈ 13.5 µg/mL)
MIC [3]: 40 µM (≈ 13.5 µg/mL)
MIC [4]: 75 µM (≈ 25.4 µg/mL)
